Assay results as given in ChEMBL document CHEMBL4673245, “Discovery of AZD9833, a Potent and Orally Bioavailable Selective Estrogen Receptor Degrader and Antagonist” (J Med Chem, 2020).
Active and inactive are the calls of the source. The calls are words filed in the database; no cut-off is given here.

How the values were obtained:
[1] = target: T1, Estrogen receptor (Homo sapiens) (UniProt P03372); assay: Induction of ERalpha degradation in human MCF7 cells assessed as maximum degradation incubated for 18 to 24 hrs by Alexa fluor 488/Hoechst staining based immunofluorescence imaging analysis relative to fulvestrant; assay type: cell-based; conditions: time lower […], time upper […]
T1 sequence (whole entry): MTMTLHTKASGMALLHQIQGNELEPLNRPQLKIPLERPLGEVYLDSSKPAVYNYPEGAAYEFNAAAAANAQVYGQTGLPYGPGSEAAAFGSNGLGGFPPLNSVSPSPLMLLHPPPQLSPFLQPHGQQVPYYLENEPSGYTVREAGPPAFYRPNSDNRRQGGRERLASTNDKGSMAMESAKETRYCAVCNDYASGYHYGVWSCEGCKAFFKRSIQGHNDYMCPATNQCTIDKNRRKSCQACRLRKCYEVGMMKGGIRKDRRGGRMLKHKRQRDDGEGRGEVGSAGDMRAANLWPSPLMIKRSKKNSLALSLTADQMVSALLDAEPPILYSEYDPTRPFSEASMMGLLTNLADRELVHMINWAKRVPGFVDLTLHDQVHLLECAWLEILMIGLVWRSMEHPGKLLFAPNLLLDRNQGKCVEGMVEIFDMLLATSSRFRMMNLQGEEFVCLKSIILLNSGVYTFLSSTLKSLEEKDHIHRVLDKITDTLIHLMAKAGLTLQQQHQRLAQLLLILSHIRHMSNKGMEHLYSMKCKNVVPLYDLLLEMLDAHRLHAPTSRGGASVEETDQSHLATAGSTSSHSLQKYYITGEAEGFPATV

[2] = Intrinsic clearance in rat hepatocytes assessed per million cells; assay type: ADME, cell-based, Hepatocyte; conditions: read-out: CLH
Method in brief: (§1)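 Hepatocyte intrinsic clearance measured from DMSO stock in isolated hepatocytes diluted to 1x10⁶ cells/mL; rate expressed as µl/min/10⁶ cells.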

[3] = Fraction unbound in human plasma by equilibrium dialysis method; assay type: ADME, cell-free
Method in brief: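 Fraction unbound measured from DMSO stock by equilibrium dialysis in 10% human plasma.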

[4] = Lipophilicity, log D of the compound in buffer and octanol at pH 7.4 by shake flask method; assay type: physicochemical
Method in brief: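 logD at pH 7.4 by shake flask, buffer/octanol volume ratio 100:1.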

[5] = Intrinsic clearance in human hepatocytes assessed per million cells; assay type: ADME, cell-based, Hepatocyte; conditions: read-out: CLH; method in brief: as §1
[6] = target: T1, Estrogen receptor (Homo sapiens); assay: Induction of ERalpha degradation in human CAMA1 cells assessed as decrease in ER-alpha level at 0.1 uM by Western blot analysis relative to fulvestrant; assay type: cell-based; parameters: scale not given: the % may be the effect or the level left; conditions: CAMA-1
Method in brief: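 Western blot for ERα in MCF-7 and CAMA-1 cells after treatment at 0.1 µM. ER level is expressed as % degradation relative to fulvestrant, from a single experiment (n = 1).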

Estrogen receptor [7] = target: T2, Estrogen receptor (Homo sapiens, UniProt P03372); assay: Displacement of fluormone ES2 green reagent from human GST-tagged ERalpha LBD (282 to 595 residues) expressed in baculovirus infected insect cells incubated for 1 hrs by TR-FRET Lanthascreen assay
T2 sequence (P03372 whole entry): T1 sequence (whole entry)

Estrogen receptor [8] = target: T2, Estrogen receptor; assay: Induction of ERalpha degradation in human MCF7 cells assessed as decrease in ER-alpha level incubated for 18 to 24 hrs by Alexa fluor 488/Hoechst staining based immunofluorescence imaging analysis; assay type: cell-based
Method in brief: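 ER degradation in MCF-7 cells via cellular degradation assay; n ≥ 2, degradation also expressed as %Dmax relative to fulvestrant.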

[9] = target: T1, Estrogen receptor (Homo sapiens); assay: Induction of ERalpha degradation in human MCF7 cells assessed as decrease in ER-alpha level at 0.1 uM by Western blot analysis relative to fulvestrant; assay type: cell-based; parameters: scale not given: the % may be the effect or the level left
[10] = target: Voltage-gated inwardly rectifying potassium channel KCNH2 (Homo sapiens, UniProt Q12809); assay: Inhibition of human ERG by plate-based planar patch clamp technique
Chain of Voltage-gated inwardly rectifying potassium channel KCNH2 (Q12809 whole entry): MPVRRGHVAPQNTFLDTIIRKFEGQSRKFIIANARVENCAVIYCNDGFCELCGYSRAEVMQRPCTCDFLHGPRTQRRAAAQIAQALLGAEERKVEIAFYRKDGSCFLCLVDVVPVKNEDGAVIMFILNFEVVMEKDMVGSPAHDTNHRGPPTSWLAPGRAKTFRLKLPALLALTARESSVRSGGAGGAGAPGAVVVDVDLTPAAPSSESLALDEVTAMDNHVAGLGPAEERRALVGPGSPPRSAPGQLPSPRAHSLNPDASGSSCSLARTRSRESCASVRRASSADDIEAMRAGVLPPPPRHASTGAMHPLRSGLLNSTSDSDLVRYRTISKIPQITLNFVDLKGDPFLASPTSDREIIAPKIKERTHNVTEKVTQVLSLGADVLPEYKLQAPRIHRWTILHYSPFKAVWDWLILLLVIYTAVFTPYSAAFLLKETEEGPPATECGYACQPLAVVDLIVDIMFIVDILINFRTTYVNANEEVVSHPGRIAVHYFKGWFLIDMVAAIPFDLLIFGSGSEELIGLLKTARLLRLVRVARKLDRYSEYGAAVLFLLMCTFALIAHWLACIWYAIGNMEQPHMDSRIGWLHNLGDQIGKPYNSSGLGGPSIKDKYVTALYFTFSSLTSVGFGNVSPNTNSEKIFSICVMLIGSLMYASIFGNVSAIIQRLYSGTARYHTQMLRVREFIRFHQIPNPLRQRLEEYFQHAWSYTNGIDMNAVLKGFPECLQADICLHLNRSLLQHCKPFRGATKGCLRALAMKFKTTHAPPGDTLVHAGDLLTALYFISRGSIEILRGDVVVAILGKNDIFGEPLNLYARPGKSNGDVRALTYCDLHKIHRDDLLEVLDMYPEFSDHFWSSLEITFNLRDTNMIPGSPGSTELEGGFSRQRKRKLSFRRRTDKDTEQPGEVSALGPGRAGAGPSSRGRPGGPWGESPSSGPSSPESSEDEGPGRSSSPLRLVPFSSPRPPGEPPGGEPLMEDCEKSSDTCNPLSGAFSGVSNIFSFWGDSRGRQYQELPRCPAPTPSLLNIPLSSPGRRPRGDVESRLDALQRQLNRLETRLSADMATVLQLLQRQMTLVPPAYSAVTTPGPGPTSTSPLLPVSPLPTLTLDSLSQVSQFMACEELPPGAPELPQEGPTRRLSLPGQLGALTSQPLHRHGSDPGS
Method in brief: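 hERG tail current inhibition recorded on a plate-based planar patch clamp system; IC50 reported.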

Mus musculus = assay: In vivo antagonist activity at ERalpha in human MCF7 cells xenografted CB17 SCID mouse assessed as decrease in PR expression level at 5 mg, po administered via gavage three times a week for 21 days measured 24 hrs post last dose by Western blot analysis; assay type: functional, organism-based; conditions: time 21.0 day
MCF7 = assay: Antitumor activity against human […] cells xenografted in CB17 SCID mouse assessed as tumor regression at 5 mg, po administered via gavage three times a week for 21 days; assay type: functional, organism-based; conditions: time 21.0 day
[11] = Fraction unbound in dog plasma; assay type: ADME, cell-free, Canis lupus familiaris
Cytochrome P450 2C9 = Cytochrome P450 2C9 (Homo sapiens, UniProt P11712); assay: Inhibition of CYP2C9 in human liver microsomes; assay type: ADME; conditions: human, microsomes
Chain of Cytochrome P450 2C9 (P11712 whole entry, canonical isoform): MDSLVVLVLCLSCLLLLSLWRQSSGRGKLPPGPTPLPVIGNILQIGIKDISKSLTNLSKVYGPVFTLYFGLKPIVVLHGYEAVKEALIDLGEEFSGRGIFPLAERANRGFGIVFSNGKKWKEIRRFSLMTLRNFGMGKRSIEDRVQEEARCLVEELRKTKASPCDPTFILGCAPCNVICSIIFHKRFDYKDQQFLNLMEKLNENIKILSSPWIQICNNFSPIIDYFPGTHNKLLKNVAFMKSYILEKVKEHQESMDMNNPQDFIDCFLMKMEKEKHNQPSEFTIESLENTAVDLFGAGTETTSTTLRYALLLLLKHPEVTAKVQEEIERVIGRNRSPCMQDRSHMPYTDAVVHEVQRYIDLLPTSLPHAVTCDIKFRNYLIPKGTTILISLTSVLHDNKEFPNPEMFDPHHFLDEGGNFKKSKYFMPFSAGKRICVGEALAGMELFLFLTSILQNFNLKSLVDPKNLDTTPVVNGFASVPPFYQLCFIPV
Method in brief: (§2)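 High-throughput human liver microsome panel of five CYP isoforms; inhibition reported as IC50.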

Cytochrome P450 1A2 = target: T3, Cytochrome P450 1A2 (Homo sapiens, UniProt P05177); assay: Inhibition of CYP1A2 in human liver microsomes; assay type: ADME; conditions: human, microsomes; method in brief: as §2
T3 sequence (P05177 whole entry): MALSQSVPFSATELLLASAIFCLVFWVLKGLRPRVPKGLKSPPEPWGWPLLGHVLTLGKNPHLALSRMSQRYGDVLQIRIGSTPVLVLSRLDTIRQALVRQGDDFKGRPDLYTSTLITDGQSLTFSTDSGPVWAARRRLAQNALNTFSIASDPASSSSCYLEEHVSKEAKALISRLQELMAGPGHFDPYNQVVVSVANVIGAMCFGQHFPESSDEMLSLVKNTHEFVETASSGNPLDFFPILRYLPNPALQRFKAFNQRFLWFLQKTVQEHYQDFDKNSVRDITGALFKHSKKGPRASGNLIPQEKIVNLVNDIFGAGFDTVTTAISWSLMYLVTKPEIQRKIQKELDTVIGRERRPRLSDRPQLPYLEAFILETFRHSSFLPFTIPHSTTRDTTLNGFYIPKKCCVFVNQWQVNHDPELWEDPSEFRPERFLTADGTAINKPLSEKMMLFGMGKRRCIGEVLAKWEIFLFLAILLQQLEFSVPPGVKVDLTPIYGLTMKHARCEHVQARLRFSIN

[12] = Half-life in rat at 0.5 mg/kg, iv or 1 mg/kg, po; assay type: ADME, organism-based; conditions: in vivo
Method in brief: (§3)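 Rat PK: single IV dose 0.5 mg/kg and oral dose 1 mg/kg, formulated in 5% DMSO:95% hydroxypropyl-β-cyclodextrin (30% w/v), dosed at 1 mL/kg IV and 4 mL/kg PO.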

[13] = Fraction unbound in mouse plasma; assay type: ADME, cell-free
Cytochrome P450 2C19 = Cytochrome P450 2C19 (Homo sapiens, UniProt P33261); assay: Inhibition of CYP2C19 in human liver microsomes; assay type: ADME; conditions: human, microsomes; method in brief: as §2
Chain of Cytochrome P450 2C19 (P33261 whole entry): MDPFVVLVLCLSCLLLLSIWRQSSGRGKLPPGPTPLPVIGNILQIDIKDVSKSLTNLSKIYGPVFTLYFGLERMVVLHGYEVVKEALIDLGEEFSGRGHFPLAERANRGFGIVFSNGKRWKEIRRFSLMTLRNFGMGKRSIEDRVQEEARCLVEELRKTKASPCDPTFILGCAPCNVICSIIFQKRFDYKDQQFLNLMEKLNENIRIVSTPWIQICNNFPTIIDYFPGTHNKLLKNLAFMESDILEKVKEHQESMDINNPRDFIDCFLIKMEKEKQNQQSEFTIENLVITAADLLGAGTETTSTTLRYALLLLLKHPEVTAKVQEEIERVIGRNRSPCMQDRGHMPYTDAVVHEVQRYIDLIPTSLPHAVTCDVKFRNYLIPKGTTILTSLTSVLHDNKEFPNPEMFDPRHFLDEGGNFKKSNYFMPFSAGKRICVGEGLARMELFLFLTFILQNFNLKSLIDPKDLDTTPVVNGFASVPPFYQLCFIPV

[14] = Volume of distribution at steady state in rat at 0.5 mg/kg, iv or 1 mg/kg, po; assay type: ADME, organism-based; conditions: in vivo, read-out: Vdss
Method in brief: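 Rat dosed IV at 0.5 mg/kg and PO at 1 mg/kg, both formulated in 5% DMSO:95% hydroxypropyl-β-cyclodextrin (30% w/v), at 1 mL/kg IV and 4 mL/kg PO. Vdss (L/kg) derived from the pharmacokinetic profile after dosing.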

[15] = Dissociation constant, dibasic pKa of compound in 0.1 M potassium chloride in presence of piperidine by UV-vis spectroscopy; assay type: physicochemical
[16] = Clearance in rat at 0.5 mg/kg, iv or 1 mg/kg, po; assay type: ADME, organism-based; conditions: in vivo; method in brief: as §3
[17] = Oral bioavailability in rat at 1 mg/kg; assay type: ADME, organism-based; conditions: in vivo; method in brief: as §3
[18] = Solubility of compound in phosphate buffer at pH 7.4 incubated for 24 hrs at 25 degree C; assay type: physicochemical
Method in brief: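 Aqueous phosphate buffer pH 7.4, compound added from DMSO stock, equilibrated 24 h at 25 °C.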

[19] = Fraction unbound in rat plasma; assay type: ADME, cell-free
Cytochrome P450 2D6 = Cytochrome P450 2D6 (Homo sapiens, UniProt P10635); assay: Inhibition of CYP2D6 in human liver microsomes; assay type: ADME; method in brief: as §2
Chain of Cytochrome P450 2D6 (P10635 whole entry): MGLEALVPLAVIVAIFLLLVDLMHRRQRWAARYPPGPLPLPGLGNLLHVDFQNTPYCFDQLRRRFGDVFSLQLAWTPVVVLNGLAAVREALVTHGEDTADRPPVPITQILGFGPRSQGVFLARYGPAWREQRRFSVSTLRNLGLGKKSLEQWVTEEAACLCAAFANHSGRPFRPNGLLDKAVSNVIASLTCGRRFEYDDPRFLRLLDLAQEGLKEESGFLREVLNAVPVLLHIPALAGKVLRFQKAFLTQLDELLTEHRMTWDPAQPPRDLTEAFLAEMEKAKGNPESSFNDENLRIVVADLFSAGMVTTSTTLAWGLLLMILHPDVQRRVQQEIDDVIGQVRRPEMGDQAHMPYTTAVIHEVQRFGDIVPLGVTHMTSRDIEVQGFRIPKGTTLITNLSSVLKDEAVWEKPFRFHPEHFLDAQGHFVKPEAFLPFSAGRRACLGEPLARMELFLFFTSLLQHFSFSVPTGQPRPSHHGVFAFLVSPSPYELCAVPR

[20] = Dissociation constant, dibasic pKa of compound in 0.1 M potassium chloride in presence of azetidine by UV-vis spectroscopy; assay type: physicochemical
Cytochrome P450 3A4 = Cytochrome P450 3A4 (Homo sapiens, UniProt P08684); assay: Inhibition of CYP3A4 in human liver microsomes; assay type: ADME; method in brief: as §2
Chain of Cytochrome P450 3A4 (P08684 whole entry): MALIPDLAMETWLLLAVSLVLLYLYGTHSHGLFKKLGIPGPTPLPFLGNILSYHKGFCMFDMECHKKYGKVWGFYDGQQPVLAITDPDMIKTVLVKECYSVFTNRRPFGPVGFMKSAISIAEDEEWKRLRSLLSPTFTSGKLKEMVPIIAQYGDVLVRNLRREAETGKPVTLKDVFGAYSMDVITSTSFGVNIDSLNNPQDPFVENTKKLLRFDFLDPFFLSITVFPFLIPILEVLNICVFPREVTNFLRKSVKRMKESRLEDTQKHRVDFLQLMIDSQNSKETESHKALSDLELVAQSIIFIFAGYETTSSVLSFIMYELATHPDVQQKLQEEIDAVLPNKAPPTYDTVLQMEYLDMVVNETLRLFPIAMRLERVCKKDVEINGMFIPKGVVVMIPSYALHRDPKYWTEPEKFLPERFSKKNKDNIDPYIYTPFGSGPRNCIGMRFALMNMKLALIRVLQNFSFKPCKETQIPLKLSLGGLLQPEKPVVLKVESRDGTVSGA

Compound	Emax [1] [%]	hepatocyte CLint [2] [µL/min/1e6 cells]	fraction unbound [3]	logD [4]	hepatocyte CLint [5] [µL/min/1e6 cells]	Activity [6] [%]	IC50 (Estrogen receptor [7]) [nM]	IC50 (Estrogen receptor [8]) [nM]	Activity [9] [%]	IC50 [10] [nM]	other results
C[C@@H]1Cc2c(ccc3[nH]ncc23)[C@@H](c2ccc(OCCN3CC(CF)C3)cn2)N1CC(F)(F)F	96	45	0.22	3	3	80	1.26	0.398	91		
C[C@@H]1Cc2c(ccc3[nH]ncc23)[C@@](C)(c2ccc(NC3CN(CCCF)C3)cn2)N1CC(F)F	96	114	0.1				10	1		13000	
C[C@@H]1Cc2c(ccc3[nH]ncc23)[C@@H](c2ccc(N[C@H]3CCN(CCCF)C3)cn2)N1CC(F)(F)F	99	22	0.18	3	5	104	2.51	0.126	95	13000	
C[C@@H]1Cc2c(ccc3[nH]ccc23)[C@@H](c2ccc(NC3CN(CCCF)C3)cn2)N1CC(F)(F)F	98	10	0.073	3.2	3	85	3.16	0.158	98		
C[C@]12CC[C@@H]3c4ccc(O)cc4C[C@@H](CCCCCCCCC[S+]([O-])CCCC(F)(F)C(F)(F)F)[C@H]3[C@@H]1CC[C@@H]2O (stereo partly drawn)											Activity (Mus musculus): Active; Activity (MCF7): Active
COc1cc(NC2CN(CCCF)C2)ccc1[C@@H]1c2ccc3[nH]ncc3c2C[C@@H](C)N1CC1(F)CC1	96	7	0.34			84	7.94	0.316	89		fraction unbound [11]: 0.22; inhibition (INH) (Cytochrome P450 2C9): Not Active; inhibition (INH) (Cytochrome P450 1A2): Not Active; half-life [12]: 11 h; fraction unbound [13]: 0.39; inhibition (INH) (Cytochrome P450 2C19): Not Active; Vd [14]: 71 L/kg; pKa [15]: 7.8; clearance [16]: 125 mL/min/kg; bioavailability [17]: 3%; solubility at 24 h [18]: > 900 µM; fraction unbound [19]: 0.51; IC50 (Cytochrome P450 2D6): 1200 nM; pKa [20]: 8.7; IC50 (Cytochrome P450 3A4): 11000 nM
